Hits are enriched below; roughly 4.4% of the tested compounds scored in any of these assays.
NR3A LBD binder: binders of NR3A ligand-binding domain, primary screen, biophysical, differential scanning fluorimetry, uHTS; actives 2.5% (n = 340,000); Glutamate receptor ionotropic, NMDA 3A (GRIN3A) ligand-binding domain; Tm shift relative to glycine control, % at 25 µM; NR3A LBD differential scanning fluorimetry, Tm shift; 0% = protein alone, 100% = glycine-bound protein;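 active means melting temperature shift of at least 10% of the positive control shift, at one fixed dose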
MPTP inh: mitochondrial permeability transition pore inhibitors, primary screen, biochemical, isolated mouse mitochondria, absorbance; Ca2+ swelling absorbance, 30 min; inhibition, % at 10 µM; actives 1.4% (n = 360,000); AID 602449, 2012;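 active means inhibition of 50% or more, scaled per plate between neutral and stimulator controls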
EBI2 antag: EBI2 receptor antagonists, beta-arrestin recruitment, primary screen, cell-based, luminescence, 7a,25-OHC stimulation, uHTS | G-protein coupled receptor 183 (Homo sapiens), P32249 | 7a,25-OHC stimulated | inhibition, % at 5 µM | actives 0.81% (n = 360,000); in the data active means inhibition above about 38%;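 further: enzyme fragment complementation signal reports receptor beta-arrestin coupling in cells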
Target sequence (P32249 whole entry, looked up, the tested form may be a part): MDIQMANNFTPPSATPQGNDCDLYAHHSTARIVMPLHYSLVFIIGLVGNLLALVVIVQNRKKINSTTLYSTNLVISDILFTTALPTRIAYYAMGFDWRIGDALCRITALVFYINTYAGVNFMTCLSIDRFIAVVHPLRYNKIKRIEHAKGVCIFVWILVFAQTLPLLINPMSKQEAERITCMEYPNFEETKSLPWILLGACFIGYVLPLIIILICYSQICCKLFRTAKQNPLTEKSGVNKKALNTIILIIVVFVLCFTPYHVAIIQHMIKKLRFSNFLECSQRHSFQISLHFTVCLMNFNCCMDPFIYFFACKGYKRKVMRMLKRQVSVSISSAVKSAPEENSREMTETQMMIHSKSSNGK
SENP1 FRET inh: human SENP1 catalytic domain inhibitors, primary screen, biochemical, FRET, uHTS; inhibition, % at 10 µM; recombinant SENP1 catalytic domain, CyPet-SUMO1-YPet FRET cleavage; AID 624204, 2012; actives 0.21% (n = 360,000);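 active means inhibition at least 30% at 10 µM, raw YFP signal under a set limit, fluorescence ratio 0.5 to 1.5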
Target sequence (Q9P0U3 419-644 limits assumed): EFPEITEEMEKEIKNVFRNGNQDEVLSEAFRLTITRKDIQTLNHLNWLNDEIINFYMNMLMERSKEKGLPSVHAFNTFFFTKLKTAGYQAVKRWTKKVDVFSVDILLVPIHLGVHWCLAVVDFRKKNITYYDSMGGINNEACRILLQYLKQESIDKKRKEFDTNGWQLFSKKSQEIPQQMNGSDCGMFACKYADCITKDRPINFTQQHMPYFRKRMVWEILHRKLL
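Material: hSENP1 catalytic domain, recombinant; medium: Tris pH 8 with BME, BSA, NP40 and catalase; compound: single concentration of 10 µM compound, 0.5% DMSO final; technique: FRET read of cyan and yellow fluorescence; timing: 50 min enzyme reaction, room temperature, light-protected; reagent: SFCypet-SUMO1-SFYpet substrate at 25 nM; control set: no-enzyme low, enzyme-DMSO high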
Each line names hits and unclear results; the compound was inactive in the other large screens.

O=C(Nc1ccccc1)c1ccc(NC(=O)C2CC2)cc1	NR3A LBD binder 16
N=C1S/C(=C\c2ccccc2F)C(=O)N1c1ccc(F)cc1	NR3A LBD binder 11
Cc1ccc(S(=O)(=O)N2C[C@H]3N(C(=O)OC(C)C)N(C(=O)OC(C)C)C[C@H](OC(=O)NC4CCCC4)[C@@]3(O)C2)cc1	none (no result: NR3A LBD binder)
Cc1cccc(C)c1NC(=O)CN1N=NC2C(=O)N(c3cccc(Cl)c3)C(=O)C21 (stereo unspecified)	NR3A LBD binder 18
CCN(CC(=O)NCc1cccs1)S(=O)(=O)c1ccc(F)c(F)c1F	none
Cc1cccc(S(=O)(=O)c2c(N)n(/N=C/c3cccnc3)c3nc4ccccc4nc23)c1	NR3A LBD binder 44.7
O=[N+]([O-])c1ccc(/C=C/c2ccc3cccc([N+](=O)[O-])c3n2)cc1	NR3A LBD binder 23
COc1ccc(C(=O)Nc2ccc3ccccc3c2)c(OC)c1	NR3A LBD binder 18
O=C(Nc1ccccc1)c1ccc2c(c1)OCCO2	none
COc1cc(/C=C/c2ccc3cccc([N+](=O)[O-])c3n2)ccc1OCC#N	none
CCN(CC)c1ccc(/C=N/NC(=O)c2nnn(-c3nonc3N)c2C(C)C)c(O)c1	NR3A LBD binder 19
O=[N+]([O-])c1ccc(C(O)CNC(=S)Nc2ccccc2)cc1 (stereo unspecified)	NR3A LBD binder 12
O=C(Nc1ccc(NC(=O)c2cccs2)cc1)c1ccc2c(c1)OCO2	NR3A LBD binder 14
FC(F)(F)c1cccc(Cc2noc(CN3CCCC(OCc4ccccn4)C3)n2)c1 (stereo unspecified)	none
COc1cc(/C=N/N=C(/N)c2nonc2N)cc(Br)c1OCc1ccccc1C	NR3A LBD binder 15
O=C(Nc1cccc(F)c1)/C(=C\c1ccco1)NC(=O)c1ccco1	none
O=C(CN1c2ccccc2Sc2ccccc21)N/N=C/c1ccc(Cl)cc1	NR3A LBD binder 11.1
Cc1cccc2c(N=Nc3ccc(S(=O)(=O)Nc4cccc(Cl)c4)cc3[N+](=O)[O-])c(O)[nH]c12	NR3A LBD binder 13
CN=C1S/C(=C\c2cn(CC(=O)OC)c3ccccc23)C(=O)N1C	none
CCOc1cc(/C=C/c2ccc3cccc([N+](=O)[O-])c3n2)ccc1O	NR3A LBD binder 25
Clc1ccc(CN(Cc2ccccc2)C(c2cccs2)c2nnnn2C2CCCC2)cc1 (stereo unspecified)	none
Cc1ccc(S(=O)(=O)C(C#N)c2nc3ccccc3nc2N2CC(C)OC(C)C2)cc1C (stereo unspecified)	none
N#C/C(=C\c1cccs1)c1nc2ccccc2[nH]1	NR3A LBD binder 22
CCNC(=S)NNC(=O)c1cc(-c2ccc(OC)cc2)nc2ccccc12	none
Cc1cnc(NC(=O)c2cc3c(s2)CCCC3)s1	NR3A LBD binder 22.8
O=C(Nc1ccc(NC(=O)c2cccnc2Cl)cc1)c1cccc(Cl)c1	NR3A LBD binder 22
Cc1cc(C)nc(-n2nc(C)c(Br)c2Nc2ccc(Br)cc2)n1	none
CCCOc1ccc(CC(=O)NNC(=S)Nc2ccccc2)cc1Br	NR3A LBD binder 19
c1ccc(-c2cc3c(-n4cccc4)ncnc3o2)cc1	none
C/C(N)=C(/C#N)C(=O)COC(=O)c1ccc(OCC2CCCO2)cc1 (stereo unspecified)	none
COc1cc(/C=C2\SC(=S)N(NC(=O)c3ccc(O)cc3)C2=O)ccc1O	none
COc1cccc(NC(=O)Nc2nc(-c3ccc(OC)c(OC)c3)cs2)c1	NR3A LBD binder 23
COc1cc(C(O)c2nc(-c3cncnc3)cs2)ccc1F (stereo unspecified)	none (no result: NR3A LBD binder)
CSc1ccc(CN2C(=O)C(C)Oc3c(C(C)=O)cccc32)cc1 (stereo unspecified)	none (no result: NR3A LBD binder)
CCN(c1ccccc1)S(=O)(=O)c1ccc(OC)c(NC(=O)CNCCc2ccccc2)c1	none
CCc1cc2c(=O)[nH]c(-c3ccccn3)nc2s1	EBI2 antag 50
c1ccc(NC2=NCCN2CCCC2CCCC2)cc1	none
CC(=O)c1cccc(Nc2nc(-c3cccnc3)cs2)c1	none
CCCCCCCCCCOC(=O)Cn1c(COc2ccccc2C)[n+](C)c2ccccc21	NR3A LBD binder 31
CCN(CC)CCN1C(=O)C(O)=C(C(C)=O)C1c1ccc(OC)c(OC)c1 (stereo unspecified)	NR3A LBD binder 11
COc1cnn(-c2ccc(Br)cc2)c(=O)c1SCc1ccccc1	NR3A LBD binder 15
COc1ccc(CCNCC(=O)Nc2ccc(OC(F)F)cc2)cc1	none
O=C(NN1C(=O)/C(=C/c2cccc(O)c2)SC1=S)c1ccccc1O	NR3A LBD binder 23
S=C(NCCCc1ccccc1)Nc1ccccc1	none
O=C(Nc1ccc(Oc2ccccc2)cc1)N[C@@H](Cc1ccccc1)C(=O)O	none
C/C(=N\Nc1nc2ccccc2[nH]1)c1ccc(Cl)s1	NR3A LBD binder 16
Cc1cc2nc3n(c2cc1C)CC1CC(C(=O)NCCc2cccs2)N(C)C31 (stereo unspecified)	NR3A LBD binder 13
CC(=O)Nc1ccc(/C=N/OCC(=O)Nc2ccc(C)cc2)cc1	none
Cc1ccc(NC(=O)Nc2ccc3c(c2)OCO3)c(Br)c1	NR3A LBD binder 18.6
O=C(CCCN1C(=O)S/C(=C\c2ccccc2)C1=O)NNC(=O)c1ccccc1O	none
Cc1cccc(OCC(=O)Nc2ccc3c(c2)OCO3)c1C	NR3A LBD binder 23.2
COc1ccc(C(=O)c2sc3nc(-c4ccccc4)ccc3c2N)cc1	NR3A LBD binder 18
O=C(Nc1ccc(NC(=O)c2ccc([N+](=O)[O-])o2)cc1Cl)c1ccco1	NR3A LBD binder 22
CN(C)c1oc(-c2ccc(OCc3ccc(Cl)cc3)cc2)nc1C#N	NR3A LBD binder 29
FC(F)(F)c1cccc(N2CCN(c3ccc4nnc(-c5ccccc5)n4n3)CC2)c1	NR3A LBD binder 22
N#Cc1cccc(N=c2ssnc2Cl)c1	NR3A LBD binder 27 (no result: MPTP inh, EBI2 antag, SENP1 FRET inh)
O=C(Nc1ccc(O)c2c(=O)cc(-c3cccc(Cl)c3)oc12)c1ccc(F)cc1	none
O=C(Cc1cccc([N+](=O)[O-])c1)Nc1ccccc1	none (no result: NR3A LBD binder)
CCOc1ccc(NC(=O)C(C)Oc2ccccc2C(=O)Nc2ccc(C)c(Cl)c2)cc1 (stereo unspecified)	NR3A LBD binder 26
Cc1nnc(N/N=C/c2cc(C)n(-c3ccc(F)cc3)c2C)n1N	NR3A LBD binder 12
CNC(=O)c1cc2c(-c3ccccc3)nn(C)c2s1	none
O=C(CSc1n[nH]c(-c2cccnc2)n1)Nc1ccc([N+](=O)[O-])cc1	NR3A LBD binder 10
O=C(N/N=C/c1ccc(OCc2ccc(F)cc2)cc1)c1ccccc1	none
Cc1ccc2nc(-c3ccc(NC(=O)c4ccco4)cc3)[nH]c2c1	NR3A LBD binder 31.1
Cc1cc(C(=O)N2CCN(Cc3ccccc3)CC2)ccc1[N+](=O)[O-]	none
CC(C)(Cc1ccccc1)NC(=O)C(=O)c1cn(CC(=O)N2CCOCC2)c2ccccc12	none
COc1cc(NS(=O)(=O)c2ccc(N/C=C\C(=O)c3ccc(F)cc3)cc2)nc(OC)n1	none
N#C/C(=C\c1ccncc1)c1nc2ccccc2o1	none
Cc1cccc(NC(=O)Nc2ccc3c(c2)N(C)C(=O)CS3)n1	none
CC(C)c1c(C(=O)N/N=C/c2ccncc2)nnn1-c1nonc1N	none

Source: PubChem BioAssay (Sanford-Burnham Center for Chemical Genomics)
